{"source": "paper PMC5420486", "about": "(Clinical cancer research : an official journal of the …, 2016)", "key": {"[1]": {"tested_on": "Asian patients with advanced HCC", "test": "Phase I dose-escalation, standard 3+3 design", "assay_type": "in vivo"}, "[2]": {"tested_on": "patients with advanced HCC", "test": "Safety assessment: adverse events graded by CTCAE v3.0", "assay_type": "in vivo, human", "details": "for Diarrhoea: treatment-related AE"}, "[3]": {"tested_on": "advanced hepatocellular carcinoma (HCC) patients", "test": "Anti-tumor activity and survival", "assay_type": "in vivo, human"}, "[4]": {"test": "Plasma pharmacokinetics, noncompartmental analysis", "assay_type": "in vivo, human", "details": "for Tmax: human, plasma, oral", "method_in_brief": "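Patients were dosed orally once daily. Blood was drawn within 60 minutes predose and at 1, 2, 3, 4, 6, 8 and 24 h post dose on days 1 and 15, in both escalation and expansion cohorts. Cmax, Tmax, AUC0-24, AUC0-∞, T1/2, C24 and CL/F were derived from plasma test compound concentrations by noncompartmental analysis.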"}, "advanced HCC patients": {"tested_on": "advanced HCC patients", "test": "Pharmacogenomic and exploratory biomarker subgroup analyses of TTP", "assay_type": "in vivo, human", "details": "30 mg QD", "method_in_brief": "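Advanced HCC patients took oral test compound once daily. For genotyping, venous blood DNA was typed at 20 SNPs in 14 candidate genes by Sanger sequencing or TaqMan assays. Circulating markers, including IL6, were measured by Searchlight at baseline (day 1). TTP ran from drug start to documented progression or death. Genotype was tested by time-to-event models with score (log-rank) test, unadjusted. Biomarkers were tested by proportional hazards regression, univariate and covariate-adjusted.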"}, "[5]": {"tested_on": "patients with other solid tumors", "details": "other tumor types, predominantly non-Asian populations; cited from earlier work"}, "[6]": {"tested_on": "Asia-Pacific patients with HCC", "details": "cited from earlier work"}, "[7]": {"details": "30 mg QD, RECIST population (n=38)"}, "[8]": {"details": "30 mg QD, mRECIST population (n=35)"}}, "note": "Entries after “also recorded” stand apart in the source; their conditions may differ.", "data": [{"smiles": "COc1cc2c(Oc3ccc(NC(=O)C4(C(=O)Nc5ccc(F)cc5)CC4)cc3F)ccnc2cc1OCCCN1CCOCC1", "note": "[foretinib]", "values": [{"measurement": "maximum tolerated dose (MTD)", "setting": "[1]; Asian patients with advanced HCC, oral, first-line", "result": 30, "unit": "mg QD"}, {"measurement": "dose-limiting toxicities (DLTs)", "setting": "[1]; in vivo", "result": "no DLTs"}, {"measurement": "fatal events", "setting": "[2]; 30 mg", "result": "three"}, {"measurement": "relation of fatal events to study treatment", "setting": "[2]; 30 mg", "result": "none of these events were considered related to study treatment"}, {"measurement": "dose reductions due to an AE", "setting": "[2]; 30 mg QD", "result": "no patients; also recorded: no dose reductions"}, {"measurement": "Abdominal pain", "setting": "[2]; 30 mg QD, N=39, all patients", "result": "5 (12·8) n (%)"}, {"measurement": "Cough", "setting": "[2]; 30 mg QD, N=39, all patients", "result": "6 (15·4) n (%)"}, {"measurement": "Hypoalbuminaemia", "setting": "[2]; 30 mg QD, N=39, all patients", "result": "7 (17·9) n (%)"}, {"measurement": "Insomnia", "setting": "[2]; 30 mg QD, N=39, all patients", "result": "6 (15·4) n (%)"}, {"measurement": "Diarrhoea", "setting": "[2]; 30 mg QD, N=39, all patients", "result": "6 (15·4) n (%)"}, {"measurement": "Abdominal pain", "setting": "[2]; 30 mg QD, N=39, grade 3", "result": "3 (7·7) n (%)"}, {"measurement": "Cough", "setting": "[2]; 30 mg QD, N=39, grade 3", "result": "0 n (%)"}, {"measurement": "Hypoalbuminaemia", "setting": "[2]; 30 mg QD, N=39, grade 3", "result": "5 (12.8) n (%)"}, {"measurement": "Insomnia", "setting": "[2]; 30 mg QD, N=39, grade 3", "result": "1 (2.6) n (%)"}, {"measurement": "Diarrhoea", "setting": "[2]; 30 mg QD, N=39, grade 3", "result": "0 n (%)"}, {"measurement": "Abdominal pain", "setting": "[2]; 30 mg QD, N=39, grade 4", "result": "0 n (%)"}, {"measurement": "Cough", "setting": "[2]; 30 mg QD, N=39, grade 4", "result": "0 n (%)"}, {"measurement": "Hypoalbuminaemia", "setting": "[2]; 30 mg QD, N=39, grade 4", "result": "0 n (%)"}, {"measurement": "Insomnia", "setting": "[2]; 30 mg QD, N=39, grade 4", "result": "0 n (%)"}, {"measurement": "Oedema peripheral", "setting": "[2]; 30 mg QD, N=39, grade 4", "result": "1 (2.6) n (%)"}, {"measurement": "Diarrhoea", "setting": "[2]; 30 mg QD, N=39, grade 4", "result": "0 n (%)"}, {"measurement": "median time to progression (TTP)", "setting": "[3]; 30 mg QD", "result": 4.2, "unit": "months"}, {"measurement": "Disease stabilization rate", "setting": "[3]; [7]", "result": "24 (63·2) n (%)"}, {"measurement": "Objective response rate", "setting": "[3]; [7]", "result": "3 (7·9) n (%)"}, {"measurement": "Patients achieving best overall response: Complete response", "setting": "[3]; [7]", "result": "0 n (%)"}, {"measurement": "Patients achieving best overall response: Disease progression", "setting": "[3]; [7]", "result": "14 (36.8) n (%)"}, {"measurement": "Patients achieving best overall response: Partial response", "setting": "[3]; [7]", "result": "3 (7.9) n (%)"}, {"measurement": "Patients achieving best overall response: Stable disease", "setting": "[3]; [7]", "result": "21 (55.3) n (%)"}, {"measurement": "median overall survival (OS)", "setting": "[3]; 30 mg QD, all enrolled patients treated at the MTD (N=39), Kaplan-Meier", "result": 15.7, "unit": "months"}, {"measurement": "Disease stabilization rate", "setting": "[3]; 30 mg QD, mRECIST", "result": 82.9, "unit": "%"}, {"measurement": "median duration of response", "setting": "[3]; 30 mg QD, mRECIST", "result": 7.6, "unit": "months"}, {"measurement": "Disease stabilization rate", "setting": "[3]; [8]", "result": "29 (82·9) n (%)"}, {"measurement": "Objective response rate", "setting": "[3]; [8]", "result": "8 (22·9) n (%)"}, {"measurement": "Patients achieving best overall response: Complete response", "setting": "[3]; [8]", "result": "0 n (%)"}, {"measurement": "Patients achieving best overall response: Disease progression", "setting": "[3]; [8]", "result": "6 (17·1) n (%)"}, {"measurement": "Patients achieving best overall response: Partial response", "setting": "[3]; [8]", "result": "8 (22·9) n (%)"}, {"measurement": "Patients achieving best overall response: Stable disease", "setting": "[3]; [8]", "result": "21 (60·0) n (%)"}, {"measurement": "objective response rate (ORR)", "setting": "[3]; 30 mg QD, mRECIST, 35 evaluable patients", "result": 22.9, "unit": "%"}, {"measurement": "Patients achieving ≥50% reduction from baseline AFP", "setting": "[3]; 30 mg QD, patients with baseline AFP ≥200 ng/mL (n=15), mRECIST population", "result": "7 (46·7) n (%)"}, {"measurement": "patients with a 50% decrease from baseline AFP at at least one time point", "setting": "[3]; 30 mg, baseline AFP ≥ 200 ng/mL", "result": 46.7, "unit": "%"}, {"measurement": "patients achieving a PR", "setting": "[3]; 30 mg, mRECIST", "result": "eight"}, {"measurement": "dose-proportionality assessment", "setting": "[4]; 30 to 45 mg, day 15", "result": "dose proportionality was not achieved"}, {"measurement": "oral clearance (CL/F), 45-mg dose compared with 30-mg dose", "setting": "[4]; day 15, N=6, interpret with caution", "result": 50, "unit": "% higher"}, {"measurement": "Tmax", "setting": "[4]", "result": "3 to 3.5", "unit": "h"}, {"measurement": "Tmax", "setting": "[4]; 30 mg", "result": 3, "unit": "h"}, {"measurement": "median TTP", "setting": "advanced HCC patients; one or no copy of NR1I3/CAR CAT haplotype", "result": "≈ 6 months"}, {"measurement": "median TTP", "setting": "advanced HCC patients; two copies of NR1I3/CAR CAT haplotype", "result": "≈ 2 months"}, {"measurement": "previously reported MTD", "setting": "[5]", "result": 60, "unit": "mg QD"}]}, {"smiles": "CNC(=O)c1cc(Oc2ccc(NC(=O)Nc3ccc(Cl)c(C(F)(F)F)c3)cc2)ccn1", "note": "[sorafenib]", "values": [{"measurement": "patients requiring dose reduction", "setting": "[6]; Asia-Pacific patients with HCC", "result": 30.9, "unit": "%"}, {"measurement": "median OS", "setting": "[6]; pivotal Asia-Pacific sorafenib study", "result": 6.5, "unit": "months"}]}]}
